Hits are enriched below; roughly 3.1% of the tested compounds scored in any of these assays.
CHO parental Ca: counter-screen: ATP calcium response change in parental CHO cells. inhibition, % at 5.6 µM. AID 463079. hit rate 0.63% among 330,000. parental CHO-K1, ATP-induced calcium, Fluo-8 fluorescence;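 active = inhibition above that plate's mean sample inhibition plus 3 SD, cut at about 26% in these data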
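test system = CHO parental line | reagent = ATP stimulus | measured by = intracellular calcium via Fluo-8 no-wash fluorescent dye | control set = ATP and no-ATP DMSO wells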
GPR7 antagonist: human neuropeptides B/W receptor 1 antagonism | P48145 | hit rate 1.1% among 290,000 | GPR7-expressing cells, fluorescence antagonist assay | inhibition, % at 4.4 µM | AID 1861; in the data active = inhibition above about 16%, passing the limit was not always enough;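 note: cells stimulated with the agonist NPW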
Target sequence (P48145 whole entry, looked up): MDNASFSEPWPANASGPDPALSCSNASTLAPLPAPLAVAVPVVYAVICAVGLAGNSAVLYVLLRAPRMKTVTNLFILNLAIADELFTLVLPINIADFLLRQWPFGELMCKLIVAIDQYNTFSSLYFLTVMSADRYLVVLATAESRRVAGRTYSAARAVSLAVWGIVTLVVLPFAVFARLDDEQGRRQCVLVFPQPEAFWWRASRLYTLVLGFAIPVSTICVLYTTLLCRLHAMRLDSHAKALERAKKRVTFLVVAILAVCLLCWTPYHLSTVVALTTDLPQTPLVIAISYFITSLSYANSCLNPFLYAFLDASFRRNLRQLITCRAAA
GalR3 antagonist: human GalR3 antagonism | HEK293 GalR3-CNG cAMP membrane potential fluorescence; galR3 body fused to GalR1 C-terminus | hit rate 0.44% among 360,000 | inhibition, % at 3 µM;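 active = inhibition above the screen-wide average plus 3 SD, cut at about 13% in these data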;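 note: forskolin and galanin both at EC90 stimulate the cells; cAMP rise reported by CNG channel membrane potential dye signal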
Target sequence (O60755 1-299 limits assumed): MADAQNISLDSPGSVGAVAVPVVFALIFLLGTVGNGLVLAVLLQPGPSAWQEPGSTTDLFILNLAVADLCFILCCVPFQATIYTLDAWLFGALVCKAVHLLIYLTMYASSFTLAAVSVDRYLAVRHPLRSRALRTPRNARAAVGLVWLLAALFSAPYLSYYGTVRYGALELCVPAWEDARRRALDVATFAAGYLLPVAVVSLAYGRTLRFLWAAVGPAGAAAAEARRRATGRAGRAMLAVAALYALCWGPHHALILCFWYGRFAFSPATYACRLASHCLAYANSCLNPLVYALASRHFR
OX1R antag-1: OX1R (human) antagonism | hit rate 1.8% among 330,000 | inhibition, % at 6.6 µM | OX1R-expressing cells, FRET antagonist read-out; in the data active = inhibition mostly above about 38%, no sharp cut-off; inactive = mostly below about 40%
OX1R antag-2: human HCRTR1 antagonism; O43613; CHO/OX1R cells, Fluo-8 calcium fluorescence, orexin A; inhibition, % at 5 µM; hit rate 0.43% among 330,000; AID 434989;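 active = inhibition above its plate's threshold, mean inhibition of all tested compounds on the plate plus 3 SD, cut at about 37% in these data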
OX1R Fluo8 conf: confirmation of human orexin 1 receptor antagonists | shares compounds with OX1R antag-2 | CHO/OX1R cells, orexin A calcium Fluo-8 fluorescence | inhibition, % at 5 µM | hit rate 38% among 1,100 | AID 492963; in the data active = inhibition above about 29%
CHO Ca counter: counter-screen for OX1R antagonists: effect in parental CHO cells; shares compounds with OX1R antag-2; parental CHO-K1, ATP-induced calcium, Fluo-8 fluorescence; inhibition, % at 5.6 µM; hit rate 9.3% among 1,100; AID 492965;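 active = inhibition above a per-plate limit, the mean inhibition of that plate's test compounds plus 3 SD, cut at about 25% in these data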
OX1R HTRF conf: OX1R (human) antagonism, HTRF confirmed. inhibition, % at 6.6 µM. hit rate 49% among 1,800. shares compounds with OX1R antag-1. AID 492964. OX1R-expressing cells, HTRF antagonist assay; in the data active = inhibition above about 55%;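 note: CHO cells expressing OX1R stimulated with orexin A at about EC80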
CHO-K1 HTRF: counter-screen: parental CHO-K1 HTRF response; parental CHO-K1 cells, HTRF counterscreen; hit rate 48% among 1,800; shares compounds with OX1R antag-1; inhibition, % at 6.6 µM; in the data active = inhibition above about 17%
Of the large screens only hits and unclear results are named; the others gave an inactive call (follow-up assays come after a bar, where shown).

O=C(Nc1nnc([C@@H]2C[C@H](O)[C@@H](CO)O2)s1)c1cccc2ccccc12	none (no result: CHO parental Ca, GPR7 antagonist, OX1R antag-1, OX1R antag-2)
O=C(NCc1ccco1)c1nnc(Cc2ccc(Cl)cc2)o1	none
Cn1cc(/C=C(\C#N)C(=O)Nc2ccccc2O)c2ccccc21	OX1R antag-1 67.8, OX1R antag-2 56.7 (no result: GalR3 antagonist) | OX1R Fluo8 conf 56.7 | CHO Ca counter inactive | OX1R HTRF conf 89.4 | CHO-K1 HTRF inactive
COC(=O)c1c(NC(=O)c2nc3nc(C)cc(C(F)F)n3n2)sc2c1CCC2	none
CCC(CO)Nc1ncc([N+](=O)[O-])cc1C#N (stereo not drawn)	none
Cc1nn(C)c(C)c1N=Cc1c(O)ccc2ccccc12	OX1R antag-1 83.1, OX1R antag-2 43.1 | OX1R Fluo8 conf inactive | CHO Ca counter inactive | OX1R HTRF conf 76.5 | CHO-K1 HTRF inactive
O=[N+]([O-])c1ccc(-c2cnc(SC(c3ccccc3)c3ccccc3)[nH]2)cc1	OX1R antag-1 54.4 | OX1R Fluo8 conf inactive | CHO Ca counter inactive | OX1R HTRF conf 68.0 | CHO-K1 HTRF inactive
COc1cccc(OC)c1C(=O)Nc1cccc(-n2cnnn2)c1	OX1R antag-1 88.0 | OX1R Fluo8 conf inactive | CHO Ca counter inactive | OX1R HTRF conf 80.1 | CHO-K1 HTRF inactive
Cc1noc(C)c1C(=O)OC(C)C(=O)c1ccc(C(C)(C)C)cc1 (stereo not drawn)	none (no result: CHO parental Ca, GPR7 antagonist, OX1R antag-1, OX1R antag-2)
Cc1ccc(C)c(N(CC(=O)NC2CCCC2)C(=O)c2oc(C(C)(C)C)cc2C)c1	OX1R antag-1 63.2, OX1R antag-2 94.7 | OX1R Fluo8 conf 47.2 | CHO Ca counter inactive | OX1R HTRF conf 71.2 | CHO-K1 HTRF inactive
Cc1[nH]c2ccccc2c1C(=O)CSc1nc2ccccc2[nH]1	OX1R antag-1 79.6, OX1R antag-2 53.8 | OX1R Fluo8 conf 37.6 | CHO Ca counter inactive | OX1R HTRF conf 90.6 | CHO-K1 HTRF inactive
Cc1[nH]n(-c2ccccc2)c(=O)c1/C=N/N1CCOCC1	none
Cc1ccc(NC(=O)COc2cccc(Oc3ccccc3)c2)cc1S(=O)(=O)N1CCOCC1	OX1R antag-1 29.5, OX1R antag-2 45.4 (no result: GPR7 antagonist) | OX1R Fluo8 conf 31.6 | CHO Ca counter inactive | OX1R HTRF conf inactive | CHO-K1 HTRF inactive
Cc1cc(C)nc(NC(=O)/C=C/c2ccc(Cl)cc2Cl)c1	OX1R antag-1 91.9 | OX1R Fluo8 conf inactive | CHO Ca counter inactive | OX1R HTRF conf 63.2 | CHO-K1 HTRF inactive
Cc1occc1-c1nnc(SCC(=O)NCCc2ccccc2)n1C(C)c1ccccc1 (stereo not drawn)	OX1R antag-1 83.3, OX1R antag-2 63.7 | OX1R Fluo8 conf 29.6 | CHO Ca counter inactive | OX1R HTRF conf 77.1 | CHO-K1 HTRF inactive
COc1ccc(CCNC(=O)c2ccc(CSc3ccc(Cl)cc3)o2)cc1OC	none (no result: CHO parental Ca, GPR7 antagonist, OX1R antag-1, OX1R antag-2)
NC(=S)N/N=C/c1ccccc1OCc1cccc(Cl)c1	OX1R antag-1 80.6, OX1R antag-2 54.3 (no result: GalR3 antagonist) | OX1R Fluo8 conf 35.4 | CHO Ca counter inactive | OX1R HTRF conf 80.9 | CHO-K1 HTRF inactive
COc1ccc(-c2csc(NC(=O)CS(=O)(=O)c3ccc(F)cc3)n2)cc1OC	OX1R antag-1 75.8 (no result: GPR7 antagonist) | OX1R Fluo8 conf inactive | CHO Ca counter inactive | OX1R HTRF conf inactive | CHO-K1 HTRF inactive
Cc1oc(-c2ccc(Cl)cc2)nc1CN1CCCC(C(=O)NC2CC2)C1 (stereo not drawn)	none
Cc1ccc(-c2ccc(/C=N\NC(=O)C3C(=O)NCC3c3ccccc3)o2)cc1Cl (stereo not drawn)	OX1R antag-1 69.5 | OX1R Fluo8 conf 48.3 | CHO Ca counter inactive | OX1R HTRF conf 60.9 | CHO-K1 HTRF inactive
O=c1c2ccccc2n(CC(O)CN2CCCCC2)c2ccccc12 (stereo not drawn)	none
CCN1/C(=C/C(=O)c2ccco2)Sc2ccccc21	none
Cc1ccc(NC(=O)CSC2=C(C#N)C(c3ccco3)CC(=O)N2)cc1 (stereo not drawn)	none
CC(C)CC(Nc1ncnc2scc(-c3ccccc3)c12)C(=O)O (stereo not drawn)	none
O=C(N[C@H](C(=O)N1CCC[C@H]1C(=O)NCCc1ccccc1Cl)c1ccccc1)C1CCCC1	none (no result: CHO parental Ca, GPR7 antagonist, OX1R antag-1, OX1R antag-2)
Cc1cccc2sc(N(CCCN(C)C)C(=O)CN3C(=O)c4ccccc4C3=O)nc12	none
Nc1nc2c(ncn2[C@@H]2O[C@H](C(=O)N[C@@H](Cc3ccccc3)C(=O)NCc3ccc4c(c3)OCO4)[C@@H](O)[C@H]2O)c(=O)[nH]1	none (no result: CHO parental Ca, GPR7 antagonist, OX1R antag-1, OX1R antag-2)
CCOCCCNC(=O)CN1C(=O)/C(=C/c2ccccc2C)Sc2ccccc21	none
COc1cccc(NC(=O)CN2C(=O)C(c3ccc(C)cc3)=NC23CCCCCC3)c1	OX1R antag-1 75.2, OX1R antag-2 41.4 | OX1R Fluo8 conf 47.4 | CHO Ca counter inactive | OX1R HTRF conf 87.2 | CHO-K1 HTRF inactive
Cc1ccc(C(Sc2ccccc2)C(Cn2cncn2)C(=O)c2ccccc2)cc1 (stereo not drawn)	none
Cc1ccc(-c2nc(NC(=O)c3nn(C)cc3[N+](=O)[O-])sc2C)cc1	none
CC(C)(C)NC(=O)C(Cc1ccccc1)NS(=O)(=O)c1cccc2nsnc12 (stereo not drawn)	OX1R antag-1 115.6 | OX1R Fluo8 conf inactive | CHO Ca counter inactive | OX1R HTRF conf 80.2 | CHO-K1 HTRF 16.9
O=C(Nc1cccc(S(=O)(=O)NCc2ccco2)c1)c1cc(-c2ccc(F)cc2)nc2ccccc12	OX1R antag-1 65.2, OX1R antag-2 56.4 | OX1R Fluo8 conf 29.2 | CHO Ca counter inactive | OX1R HTRF conf inactive | CHO-K1 HTRF inactive
Cc1ccc(/C=N/NC(=O)c2cccs2)cc1[N+](=O)[O-]	OX1R antag-1 109.3 | OX1R Fluo8 conf inactive | CHO Ca counter inactive | OX1R HTRF conf 92.0 | CHO-K1 HTRF inactive
COc1cc(/C=N/NC(=O)CCn2c3ccccc3c3ccccc32)ccc1O	OX1R antag-1 53.9, OX1R antag-2 75.4 | OX1R Fluo8 conf 36.5 | CHO Ca counter inactive | OX1R HTRF conf 83.1 | CHO-K1 HTRF inactive
Cc1cc(C(=O)N2CCC2(C)C(=O)NCc2cccc3ccccc23)nn1C (stereo not drawn)	none (no result: CHO parental Ca, GPR7 antagonist, OX1R antag-1, OX1R antag-2)
O=C1NCC(c2ccccc2)C1C(=O)N/N=C\c1ccc(-c2cccc(Cl)c2Cl)o1 (stereo not drawn)	OX1R antag-1 100.7, OX1R antag-2 86.7 | OX1R Fluo8 conf 69.2 | CHO Ca counter inactive | OX1R HTRF conf 86.9 | CHO-K1 HTRF inactive
CCNC(=O)COC(=O)/C=C/c1ccccc1[N+](=O)[O-]	none
Cc1c(C(=O)OC(C)C(=O)N(C)Cc2ccccc2)oc2ccccc12 (stereo not drawn)	OX1R antag-1 86.3, OX1R antag-2 53.4 (no result: GPR7 antagonist) | OX1R Fluo8 conf 52.9 | CHO Ca counter inactive | OX1R HTRF conf 87.6 | CHO-K1 HTRF inactive
S=c1[nH]nc(C2CCCCC2)n1/N=C/c1ccc(Cl)cc1	none
